High-throughput results deposited in PubChem by several laboratories.
CHT PAM: allosterically activates the human high affinity choline transporter; Q9GZV3; CHT-expressing cells, membrane potential dye, choline EC20; hits give high values; LV-AA mutant CHT in HEK293 cells; B-score at 10 µM; hit rate 0.49% among 310,000; AID 488977;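 active means initial fluorescence not abnormally high and integrated response B-score, plate-corrected, over 3 SD above library mean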
Target sequence (Q9GZV3 whole entry, looked up): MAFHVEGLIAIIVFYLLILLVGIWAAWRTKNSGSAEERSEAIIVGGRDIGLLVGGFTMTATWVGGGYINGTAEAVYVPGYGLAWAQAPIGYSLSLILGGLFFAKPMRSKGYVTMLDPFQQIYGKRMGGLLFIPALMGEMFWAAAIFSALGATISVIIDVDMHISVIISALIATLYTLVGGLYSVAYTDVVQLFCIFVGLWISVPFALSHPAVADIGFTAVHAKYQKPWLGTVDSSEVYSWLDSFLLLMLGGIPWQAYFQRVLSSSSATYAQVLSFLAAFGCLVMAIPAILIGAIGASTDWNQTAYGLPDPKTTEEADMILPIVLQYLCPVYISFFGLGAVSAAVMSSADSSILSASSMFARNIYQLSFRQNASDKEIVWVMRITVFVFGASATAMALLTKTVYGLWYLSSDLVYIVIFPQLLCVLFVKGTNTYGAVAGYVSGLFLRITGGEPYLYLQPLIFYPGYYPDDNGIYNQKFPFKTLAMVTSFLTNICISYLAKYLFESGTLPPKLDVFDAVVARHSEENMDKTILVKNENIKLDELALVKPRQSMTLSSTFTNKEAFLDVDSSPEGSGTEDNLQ
procasp7 counter: counter-screen: procaspase-7 (human) activation; activation, % at 8.5 µM; hit rate 0.093% among 330,000; recombinant procaspase-7, Ac-DEVD-pNA absorbance 405 nm; D23A/D198A/D206A triple mutant, cannot self-cleave; scale: DMSO 0, 5 µM enzyme 100; P55210;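 active means percent activation above the screen-wide mean plus 3 SD, cut at about 25% in these data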
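Assay system: Uncleavable procaspase-7 mutant enzyme; Input: 2 µM procaspase-7 mutant as dispensed; Also added: DEVD-pNA substrate; Medium: Zinc-free HEPES pH 7.4 with 300 mM NaCl, 0.01% Triton X-100; Timing: 1 h compound preincubation, 2 h substrate cleavage, 25 °C; Measured by: Epi-absorbance of released pNA at 405 nm, two timepoints.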
CHT block: human CHT choline transport inhibition; Q9GZV3; CHT-expressing cells, membrane potential dye, choline response; hits give low values; B-score at 10 µM; hit rate 0.86% among 310,000;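 active means B-score over 3 SD under the library average, and starting fluorescence ratio not unusually high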;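 further: choline stimulus applied at its EC90 after an EC20 pre-addition; B-score computed on integrated fluorescence ratio after choline addition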
procasp3 activ: activators of human procaspase-3; P42574; recombinant procaspase-3 D3A, Ac-DEVD-pNA absorbance 405 nm; activation, % at 8.5 µM; hit rate 0.11% among 330,000; AID 463141;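 active means activation above the mean of all tested compounds plus 3 SD, cut at about 21% in these data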;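 further: 0% = DMSO alone and 100% = DMSO wells spiked with extra 5 µM PC-3 D3A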
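Assay system – Procaspase-3 D3A mutant · Benchmarks – DMSO low control, extra-enzyme high control · Technique – 405 nm absorbance of p-nitroaniline, reads at 0 and 120 min · Doses – 8.5 µM nominal · Measure – % activation between DMSO and enzyme-spiked controls · Also added – Ac-DEVD-pNA chromogenic peptide substrate · Schedule – 1 h compound preincubation, 2 h substrate hydrolysis at 25 °C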
CHT block conf: confirmation of human choline transporter CHT inhibitors. CHT activity remaining % of control (hits give low values), % at 10 µM. CHT-expressing cells, choline membrane potential dye; LV-to-AA substituted CHT, HEK293 cells. shares compounds with CHT block. hit rate 70% among 2,400;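 active means choline transporter activity left, mean of duplicates at 10 µM, below buffer-only control mean minus 3 SD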;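 further: depolarization triggered by choline at its EC90 following an EC20 pre-addition; 0% = hemicholinium-3 full block and 100% = buffer-only control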
HEK293 MPD ctr: CHT inhibitor counter-screen hit in parental HEK293 cells | shares compounds with CHT block | membrane potential dye, choline response; active = decrease or increase beyond buffer ±3SD | membrane potential ratio readout (active if shifted either direction beyond buffer ±3SD; no single direction) at 10 µM | hit rate 4% among 2,400;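 further: parental cells lack the transporter so any hit is non-specific; ratio is peak minus trough fluorescence over baseline after EC90 choline challenge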
Active calls of the source: *; i = inactive; x = not tested or not shown. A selection: hits, their analogues and other compounds. The true share with any hit is near 1.3%.

SMILES	CHT PAM	procasp7 counter	CHT block	procasp3 activ	CHT block conf	HEK293 MPD ctr
O=C(Cn1c(=O)cnc2ccccc21)Nc1cccc(S(=O)(=O)N2CCOCC2)c1	x	-7.4	x	6.8	x	x
O=C(c1ccncc1)N1CCN(S(=O)(=O)c2cccc(Cl)c2)CC1	i	4.0	i	-1.8	x	x
N#Cc1c(Cl)cccc1N1CCCC1	i	2.8	-7.19*	6.0	49.1%*	i
CC1(C)CC(=O)C=C(Nc2cccc(Cl)c2Cl)C1	i	6.4	-4.98*	-11.7	62.7%*	i
COCCCn1c(SCC(=O)Nc2sc3c(c2C#N)CCCC3)nnc1-c1ccncc1	i	-0.7	-5.45*	-1.9	62.2%*	i
C[C@H](CO)N1C[C@H](C)[C@@H](CN(C)C(=O)Nc2ccc(C(F)(F)F)cc2)Oc2ccc(NC(=O)CCC(F)(F)F)cc2C1=O	x	3.2	x	9.0	x	x
O=C(CCN1C(=O)/C(=C\c2cccc(Br)c2)SC1=S)NCCCN1CCOCC1	i	-8.0	-5.6*	-10.7	69.0%*	i
c1ccc(OCCCc2nc(-c3ccncc3)no2)cc1	i	1.8	i	3.0	58.8%*	-8.43*
COc1cc2ncnc(NCc3cccc(Cl)c3)c2cc1OC	i	4.6	i	1.5	x	x
CN(C(=O)COC(=O)c1c2c(nc3ccccc13)CCCC2)c1c(N)n(Cc2ccccc2)c(=O)[nH]c1=O	i	3.3	i	-3.6	x	x
Cc1ccccc1C(=O)NNC(=S)NC(=O)COc1ccccc1	i	-26.9	-7.99*	-19.2	33.3%*	i
Cc1cc(O)ccc1C1(c2ccc(O)cc2C)OC(=O)c2ccccc21	i	-1.0	-12.1*	4.5	62.9%*	i
CCOC(=O)c1c(N)ssc1=S	i	-25.8	-11.5*	-19.7	17.0%*	i
O=C(O)c1ccc(/C=C2\COc3ccccc3C2=O)cc1	i	6.0	-6.76*	-6.8	33.4%*	i
O=C(COC(=O)C1=COCCO1)Nc1cc(C(F)(F)F)ccc1Cl	x	-0.6	x	3.7	x	x
CCNc1cc(Cl)nc(SC)n1	i	3.7	-13.6*	-0.2	-6.5%*	i
CCOC(=O)c1ccccc1NC(=O)COC(=O)CN1C(=O)NC2(CCCC2)C1=O	i	11.1	i	4.1	x	x
COCC(C)N1CCC(Oc2cccc(C(=O)NCCc3ccccc3)c2)CC1 (stereo not given)	i	8.8	-10.1*	7.7	14.2%*	i
O=C(CCNC(=O)c1ccc(Cl)cc1)Nc1cccc(S(=O)(=O)N2CCCCC2)c1	x	12.7	x	3.4	x	x
COCCCNC(=O)/C(C#N)=C/c1c(N2CCN(c3ccc(OC)cc3)CC2)nc2c(C)cccn2c1=O	i	-1.6	i	-1.6	x	x
COc1ccc(N2CCN(C(c3ccc4ncccc4c3)c3nnnn3C(C)(C)C)CC2)cc1 (stereo not given)	i	3.0	i	0.6	x	x
Cc1ccccc1-c1nc(CN2CCC(C(=O)NCCN3CCOCC3)CC2)c(C)o1	i	0.1	i	3.1	x	x
O=C(NNC(=S)Nc1ccc(Cl)cc1Cl)c1ccc(N2CCOCC2)c([N+](=O)[O-])c1	i	-19.4	-5.45*	-4.0	34.8%*	i
CCC1Sc2ccc(S(=O)(=O)CCC(=O)Nc3c(Cl)cc(OC)cc3OC)cc2NC1=O (stereo not given)	i	5.0	i	5.9	x	x
NNC(=O)c1ccc(COc2ccc(Br)cc2)o1	i	-6.9	i	5.9	x	x
SMILES	CHT PAM	procasp7 counter	CHT block	procasp3 activ	CHT block conf	HEK293 MPD ctr
O=C1Nc2cc(C(=O)NCCCN3CCCC3)ccc2S/C1=C\c1ccccc1	i	7.4	-10.7*	-3.5	24.4%*	i
O=C(Cn1ccc2ccccc2c1=O)NCC(=O)Nc1ccc(F)cc1F	i	1.2	i	2.7	x	x
Cc1ccccc1CN1CCN(C(=O)c2ccco2)CC1	i	1.6	i	13.3	x	x
COc1ccc(CNc2ncc(-c3ccccc3)n2C)cc1	i	2.3	-5.51*	-10.1	56.7%*	i
CC(C)(O)CCC(C)(C)O	x	4.2	x	5.3	x	x
Cc1ccc(CNC(=O)c2ccccc2NS(C)(=O)=O)cc1	i	-0.2	i	4.1	x	x
COc1ccc(OC)c(C(=O)NC(CC(N)=O)c2ccc(N3CCCCCC3)c([N+](=O)[O-])c2)c1 (stereo not given)	i	1.1	i	-2.4	x	x
Cn1c(SCc2nc(-c3cccs3)no2)nnc1C1CCCCC1	i	4.1	-7.23*	-1.3	i	i
CCN(CC(=O)Nc1c(F)cccc1F)C(=O)CNC(=O)c1ccc(Br)o1	i	-0.1	i	6.7	x	x
O=C(COC(=O)CNC(=O)c1ccc(Cl)cc1Cl)NCC1CCCO1 (stereo not given)	i	-2.2	i	11.9	x	x
COc1cccc(CN(C)C(=O)c2cc(COc3ccc4ncccc4c3)on2)c1	i	-1.2	-6.05*	-3.0	i	i
Cc1cccc(NC(=S)NNC(=O)c2ccc(O)cc2O)c1C	i	-13.1	i	-4.6	x	x
Cc1sc2nc(SCCN(C)C)n(-c3ccccc3)c(=O)c2c1-c1ccc(F)cc1	i	-1.6	-5.92*	2.8	26.2%*	i
CC(=O)NC(CC(=O)OCC(=O)c1c(N)n(C)c(=O)n(C)c1=O)c1ccccc1 (stereo not given)	i	1.4	i	-0.7	x	x
N#C/C(C(N)=O)=c1/ccc2c(c1)N1C3=C(CCCC3)CC3CCCCC31N=2 (stereo not given)	i	-6.6	-14.5*	-5.3	22.8%*	i
CC(=O)SC(C[N+](=O)[O-])c1cn(C(C)=O)c2ccccc12 (stereo not given)	i	-12.0	-5.52*	-19.5	66.5%*	i
COc1ccc(C(CNC(=O)c2cc(C)on2)N(C)C)cc1 (stereo not given)	i	8.9	i	4.6	x	x
CCc1ccc(OCC(=O)N2CCN(c3ccccc3F)CC2)cc1	i	-1.7	-5.55*	6.8	i	i
Cc1ccc(CNC(=O)c2nccnc2C(=O)O)cc1	i	-1.3	i	-2.5	x	x
O=C(N/N=C/c1ccc(O)c([N+](=O)[O-])c1)C1CC1(c1ccccc1)c1ccccc1 (stereo not given)	i	-0.1	-9.34*	-9.8	i	i
COc1ccc(CCN2C(=O)CSC2c2ccc(OC)c(OC)c2)cc1OC (stereo not given)	i	3.9	i	-6.6	x	x
O=[N+]([O-])c1ccc(O)c(/C=N/n2cnc3ccccc32)c1	i	-1.8	-5.01*	-0.4	i	i
Clc1ccc(-c2c[n+](Cc3ccc(Br)cc3)c3n2CCCCC3)cc1	i	6.2	i	15.6	x	x
O=C(NC1CCCC1)C1CCN(C(=O)c2cc(Cl)ccc2Cl)CC1	i	-3.7	i	6.3	x	x
